Test results taken from paper PMC7877830 (Clinical and Translational Science, 2020).
“And” between values parts separate entries of the source, which are not always exact repeats. Equal entries are not always repeated. Where two headings read alike, the source gives them in different places.

Tests used:
OATP1B3 [1] = settings: read-out: Km for OATP1B3; cited from earlier work
OATP1B1/1B3 [2] = settings: n = 56; across different ethnicities; cited from earlier work
OATP1B1/1B3 [3] = assay type: in vivo, human; settings: for AUC0–16 of endogenous biomarker / AUC0–48 of endogenous biomarker / Cmax of endogenous biomarker: geometric mean (mean, %CV); for AUC0–16 ratio relative to baseline / AUC0–48 ratio relative to baseline / Cmax ratio relative to baseline: point estimate (90% CI)
Outline: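 Healthy volunteers in a crossover each got a single fasting 300/120 mg dose of formulation A, B or C. Plasma (K2EDTA, stored −20 °C) drawn predose and up to 48 h. Cmax, AUC0–16 and AUC0–48 derived noncompartmentally by linear trapezoid. Predose level served as baseline; baseline AUC = baseline concentration × interval. Ratios to baseline given with 90% CI; mixed model compared A or B with C.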

OATP1B1 [4] = settings: read-out: Km for OATP1B1; cited from earlier work
[5] = cited from earlier work
OATP1B1 [6] = settings: as per the FDA guidance; unbound concentration in hepatic portal vein; cited from earlier work
OATP1B3 [7] = settings: as per the FDA guidance; unbound concentration in hepatic portal vein; cited from earlier work
[8] = cited from earlier work; remark: listed apart in the source
OATP1B1 [9] = settings: read-out: OATP1B1 IC50, cited from earlier work
[10] = assay type: in vivo, human; settings: for AUC(0-t) / Cmax: human, plasma, oral; for Cmax: geometric mean (mean, %CV), healthy subjects
Outline: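 Phase I single-dose complete crossover in healthy subjects, randomised to two test formulations and a reference formulation. Dosed 300/120 mg fasting in the morning, with at least 5 days washout; subjects confined ~4 days on standardized meals. Plasma (K2EDTA, stored −20 °C) sampled predose to 48 h and extracted liquid-liquid with deuterated internal standards. Calibration ~0.200–100 ng/mL; high range ~85.0–10,000 (GLE) or ~85.0–1,050 ng/mL (PIB). Noncompartmental, linear-trapezoidal analysis; BLQ set to zero.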

OATP1B3 [11] = settings: read-out: OATP1B3 IC50; in vitro; cited from earlier work
[12] = cited from earlier work; remark: listed apart in the source
[13] = after GLE/PIB 300/120 mg Formulation A
[14] = after GLE/PIB 300/120 mg Formulation B
[15] = after GLE/PIB 300/120 mg Formulation C
[16] = AUC0–16, geometric mean (mean, %CV), GLE/PIB 300/120 mg Formulation A
[17] = AUC0–16, geometric mean (mean, %CV), GLE/PIB 300/120 mg Formulation B
[18] = AUC0–16, geometric mean (mean, %CV), GLE/PIB 300/120 mg Formulation C
[19] = AUC0–48, geometric mean (mean, %CV), GLE/PIB 300/120 mg Formulation A
[20] = AUC0–48, geometric mean (mean, %CV), GLE/PIB 300/120 mg Formulation B
[21] = AUC0–48, geometric mean (mean, %CV), GLE/PIB 300/120 mg Formulation C
[22] = single dose GLE/PIB 300/120 mg Formulation A, fasting
[23] = single dose GLE/PIB 300/120 mg Formulation B, fasting
[24] = single dose GLE/PIB 300/120 mg Formulation C (reference), fasting

SMILES | AUC0–16 of endogenous biomarker (OATP1B1/1B3 [3]; [13]) | AUC0–48 of endogenous biomarker (OATP1B1/1B3 [3]; [13]) | Cmax of endogenous biomarker (OATP1B1/1B3 [3]; [13]) | AUC0–16 of endogenous biomarker (OATP1B1/1B3 [3]; [14]) | AUC0–48 of endogenous biomarker (OATP1B1/1B3 [3]; [14]) | Cmax of endogenous biomarker (OATP1B1/1B3 [3]; [14]) | AUC0–16 of endogenous biomarker (OATP1B1/1B3 [3]; [15]) | AUC0–48 of endogenous biomarker (OATP1B1/1B3 [3]; [15]) | Cmax of endogenous biomarker (OATP1B1/1B3 [3]; [15]) | AUC0–16 ratio relative to baseline (OATP1B1/1B3 [3]; [13]) | AUC0–48 ratio relative to baseline (OATP1B1/1B3 [3]; [13]) | Cmax ratio relative to baseline (OATP1B1/1B3 [3]; [13]) | AUC0–16 ratio relative to baseline (OATP1B1/1B3 [3]; [14]) | AUC0–48 ratio relative to baseline (OATP1B1/1B3 [3]; [14]) | Cmax ratio relative to baseline (OATP1B1/1B3 [3]; [14]) | AUC0–16 ratio relative to baseline (OATP1B1/1B3 [3]; [15]) | AUC0–48 ratio relative to baseline (OATP1B1/1B3 [3]; [15]) | Cmax ratio relative to baseline (OATP1B1/1B3 [3]; [15]) | half-life [5] | OATP1B1 R value (OATP1B1 [6]) | further results
CC1=C(CCC(=O)O)c2cc3nc(cc4[nH]c(cc5[nH]c(cc1n2)c(CCC(=O)O)c5C)c(CCC(=O)O)c4C)C(CCC(=O)O)=C3C [CP‐I, coproporphyrin (CP)‐I] | 8.98 (9.10, 16) ng·h/mL | 25.4 (25.6, 12) ng·h/mL | 0.726 (0.740, 21) ng/mL | 11.7 (11.9, 23) ng·h/mL | 28.2 (28.5, 18) ng·h/mL | 1.19 (1.24, 26) ng/mL | 13.2 (13.3, 16) ng·h/mL | 30.3 (30.6, 13) ng·h/mL | 1.44 (1.48, 23) ng/mL | 0.97 (0.89 to 1.06) | 0.91 (0.85 to 0.97) | 1.25 (1.12 to 1.41) | 1.25 (1.18 to 1.32) | 1.01 (0.96 to 1.06) | 2.05 (1.81 to 2.32) | 1.39 (1.29 to 1.51) | 1.07 (1.02 to 1.13) | 2.44 (2.11 to 2.82) | – | – | Km (OATP1B3 [1]): 3.95 µM; baseline plasma concentration, previously reported range (OATP1B1/1B3 [2]): 0.5 to 1.5 nM; baseline plasma concentration (OATP1B1/1B3 [3]; mean and SD, predose, all study periods): 0.59 ± 0.09 ng/mL and 0.90 ± 0.14 nM; Km (OATP1B1 [4]): 0.13 µM
CC1=C(CCC(=O)O)c2cc3nc(cc4[nH]c(cc5[nH]c(cc1n2)c(C)c5CCC(=O)O)c(CCC(=O)O)c4C)C(CCC(=O)O)=C3C [CP‐III] | 1.20 (1.22, 19) ng·h/mL | 3.32 (3.44, 23) ng·h/mL | 0.104 (0.105, 16) ng/mL | 1.07 (1.24, 73) ng·h/mL | 2.77 (3.44, 41) ng·h/mL | 0.113 (0.116, 25) ng/mL | 1.23 (1.30, 36) ng·h/mL | 2.87 (3.23, 41) ng·h/mL | 0.115 (0.119, 26) ng/mL | 0.94 (0.84 to 1.06) | 0.86 (0.82 to 0.95) | 1.31 (1.18 to 1.46) | 0.96 (0.85 to 1.08) | 0.90 (0.80 to 1.01) | 1.34 (1.18 to 1.53) | 1.01 (0.86 to 1.20) | 0.79 (0.60 to 1.03) | 1.49 (1.24 to 1.78) | – | – | –
CC(C)(C)[C@@H]1NC(=O)O[C@@H]2CCC[C@H]2OC/C=C/C(F)(F)c2nc3ccccc3nc2O[C@@H]2C[C@@H](C(=O)N[C@]3(C(=O)NS(=O)(=O)C4(C)CC4)C[C@H]3C(F)F)N(C2)C1=O [GLE, glecaprevir] | – | – | – | – | – | – | – | – | – | – | – | – | – | – | – | – | – | – | about 6 hours | 5.5 | OATP1B3 R value (OATP1B3 [7]): 2.2; fu,p (fraction of unbound inhibitor in plasma) [8]: 0.025; IC50 (OATP1B1 [9]; in vitro): 17 nM; share of exposure observed in the first 16 hours postdose ([10]; across formulations): 94–97%; exposures (Cmax, AUC0–16, AUC0–48) lower relative to reference formulation C ([10]; formulation A, fasting): ~ 80%; exposures (Cmax, AUC0–16, AUC0–48) lower relative to reference formulation C ([10]; formulation B, fasting): ~26%; AUC(0-t) [10, 16]: 344 ng·h/mL; AUC(0-t) [10, 17]: 1330 ng·h/mL; AUC(0-t) [10, 18]: 1800 ng·h/mL; AUC(0-t) [10, 19]: 367 ng·h/mL; AUC(0-t) [10, 20]: 1370 ng·h/mL; AUC(0-t) [10, 21]: 1850 ng·h/mL; Cmax [10, 22]: 88.5 ng/mL; Cmax [10, 23]: 330 ng/mL; Cmax [10, 24]: 444 ng/mL; IC50 (OATP1B3 [11]): 64 nM
COC(=O)N[C@H](C(=O)N1CCC[C@H]1c1nc2cc([C@H]3CC[C@H](c4cc5nc([C@@H]6CCCN6C(=O)[C@@H](NC(=O)OC)[C@@H](C)OC)[nH]c5cc4F)N3c3cc(F)c(N4CCC(c5ccc(F)cc5)CC4)c(F)c3)c(F)cc2[nH]1)[C@@H](C)OC [PIB, pibrentasvir] | – | – | – | – | – | – | – | – | – | – | – | – | – | – | – | – | – | – | ~13 h | 1.4 | RB (blood-to-plasma concentration ratio) [12]: 0.62; IC50 (OATP1B1 [9]; in the presence of 4% bovine serum albumin): 1300 nM; exposures lower relative to reference formulation C ([10]; formulations A and B, fasting): 28–49%; AUC(0-t) [10, 16]: 546 ng·h/mL; AUC(0-t) [10, 17]: 514 ng·h/mL; AUC(0-t) [10, 18]: 977 ng·h/mL; AUC(0-t) [10, 19]: 658 ng·h/mL; AUC(0-t) [10, 20]: 622 ng·h/mL; AUC(0-t) [10, 21]: 1170 ng·h/mL; Cmax [10, 22]: 86.8 ng/mL; Cmax [10, 23]: 83.7 ng/mL; Cmax [10, 24]: 163 ng/mL
